Results from ChEMBL document CHEMBL2010793, “Synthesis of novel 7-oxo and 7-hydroxy trifluoroallocolchicinoids with cytotoxic effect” (Bioorg Med Chem, 2012).

How the values were obtained:
KB [1] = assay: Cytotoxicity against human KB cells assessed as inhibition of cell proliferation at 10^-5 M after 72 hrs by MTS assay; assay type: functional; details: read-out: GI
Procedure, shortened: (§1)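 KB cells seeded at 650 cells/well in 200 µl medium, dosed 24 h later with compounds from DMSO (1% DMSO final; controls DMSO only). After 72 h, MTS added for 3 h at 37 °C, A490 read; inhibition from treated/control OD ratio. Single-concentration tests in triplicate with docetaxel 2.5 10^-10 M reference; IC50 runs in separate duplicate.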

KB [2] = assay: Cytotoxicity against human KB cells assessed as inhibition of cell proliferation at 10^-6 M after 72 hrs by MTS assay; assay type: functional; details: read-out: GI; procedure, shortened: as §1
Ovis aries = species on record: Ovis aries; assay: Inhibition of sheep brain tubulin polymerization at 6.7 x 10^-5 M after 15 mins by turbidimetry analysis
Procedure, shortened: (§2)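 Microtubule protein from sheep brain, purified by two assembly/disassembly cycles (37 °C/0 °C) in 100 mM MES pH 6.6, 1 mM EGTA, 0.5 mM MgCl2. Compound with microtubule solution held 10 min at 37 °C then 5 min at 0 °C; polymerization followed by turbidity at 350 nm. Screened at 6.7 10^-5 M in triplicate, deoxypodophyllotoxin reference.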

[3] = Inhibition of sheep brain tubulin polymerization after 15 mins by turbidimetry analysis; parameters: species or system Ovis aries; procedure, shortened: as §2
KB [4] = assay: Cytotoxicity against human KB cells assessed as inhibition of cell proliferation after 72 hrs by MTS assay; assay type: functional, cell-based; procedure, shortened: as §1
KB [5] = assay: Cytotoxicity against human KB cells; assay type: functional, cell-based
Procedure, shortened: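 KB cells seeded at 650 cells/well and dosed 24 h later with compounds in DMSO (1% final). Screened at 10^-5 and 10^-6 M in triplicate, with docetaxel 2.5 10^-10 M as reference. After 72 h, MTS was added for 3 h at 37 °C and A490 was read. Inhibition was derived from treated/control OD. IC50 was run in separate duplicate when inhibition exceeded 80% at 10^-5 M.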

[6] = Inhibition of tubulin polymerization
Procedure, shortened: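 Sheep brain microtubule protein was purified by two assembly/disassembly cycles (37 °C/0 °C) in 100 mM MES pH 6.6, 1 mM EGTA, 0.5 mM MgCl2. Samples were incubated 10 min at 37 °C, then 5 min at 0 °C, and polymerization was read by turbidimetry at 350 nm. Compounds were tested at 6.7 10^-5 M in triplicate, with deoxypodophyllotoxin as reference.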

Row | inhibition (Ovis aries) [%] | IC50 [3] [µM] | SMILES | inhibition of growth at 10 µM (KB [1]) [%] | inhibition of growth at 1 µM (KB [2]) [%] | IC50 (KB [4]) [nM] | IC50 (KB [5]) [nM] | IC50 [6] [nM]
1 | 2 |  | COc1ccc2c(c1)C(NC(=O)C(F)(F)F)CC(O)c1cc(OC)c(OC)cc1-2 (mixture of isomers) | 9 | 0 |  |  | 
2 | 63 | 60 | COc1ccc2c(c1)C(NC(=O)C(F)(F)F)CC(=O)c1cc(OC)c(OC)cc1-2 (stereo unspecified) | 38 | 0 |  |  | 
3 | 18 |  | COc1ccc2c(c1)C(NC(=O)C(F)(F)F)CC(O)c1cc(OC)c(OC)c(OC)c1-2 (stereo unspecified) | 94 | 0 | 1600 |  | 
4 |  |  | COc1ccc2c(c1)[C@@H](NC(C)=O)CCc1cc(OC)c(OC)c(OC)c1-2 |  |  |  | 19 | 700
5 | 13 |  | COc1cc2c(cc1OC)C(O)CC(NC(=O)C(F)(F)F)c1cc(O)ccc1-2 (mixture of isomers) | 2 | 0 |  |  | 
6 | 89 | 13 | COc1cc2c(c(OC)c1OC)-c1ccccc1C(NC(=O)C(F)(F)F)CC2O (mixture of isomers) | 8 | 0 |  |  | 
7 | 89 | 12 | COc1ccc2c(c1)C(NC(=O)C(F)(F)F)CC(=O)c1cc(OC)c(OC)c(OC)c1-2 (racemic) | 96 | 98 | 45 |  | 
8 | 29 |  | COc1cc2c(c(OC)c1OC)-c1ccc(O)cc1C(NC(=O)C(F)(F)F)CC2O (mixture of isomers) | 60 | 0 |  |  | 
9 | 48 | 80 | COc1cc2c(c(OC)c1OC)-c1ccccc1C(NC(=O)C(F)(F)F)CC2=O (stereo unspecified) | 91 | 18 | 2950 |  | 
10 | 24 |  | COc1cc2c(cc1OC)-c1ccc(O)cc1C(NC(=O)C(F)(F)F)CC2=O (stereo unspecified) | 40 | 0 |  |  | 
11 | 12 |  | COc1cc2c(cc1OC)-c1ccccc1C(NC(=O)C(F)(F)F)CC2=O (stereo unspecified) | 92 | 0 |  |  | 
12 | 62 | 37 | COc1cc2c(c(OC)c1OC)-c1ccc(O)cc1C(NC(=O)C(F)(F)F)CC2=O (stereo unspecified) | 96 | 37 | 330 |  | 
13 | 33 |  | COc1ccc(-c2ccc(OC)c3c2C(NC(=O)C(F)(F)F)CC3=O)c(OC)c1OC (stereo unspecified) | 97 | 0 | 1250 |  | 
14 | 23 |  | COc1cc2c(cc1OC)[C@H](O)C[C@@H](NC(=O)C(F)(F)F)c1ccccc1-2 (racemic) | 9 | 0 |  |  | 

Row | SMILES | inhibition (Ovis aries) [%] | IC50 [3] [µM] | inhibition of growth at 10 µM (KB [1]) [%] | inhibition of growth at 1 µM (KB [2]) [%] | IC50 (KB [4]) [nM] | IC50 (KB [5]) [nM] | IC50 [6] [nM]
15 | COc1cc([C@@H]2c3cc4c(cc3C[C@H]3COC(=O)[C@@H]32)OCO4)cc(OC)c1OC [DESOXYPODOPHYLLOTOXIN] | 100 | 3.2 | 100 | 100 | 3 |  | 
